Key:
Assay type in all cases: functional
HCT-116 [1] = experiment: Cytotoxicity against human HCT116 cells assessed as cell viability ratio at 10 uM after 24 hrs by MTT assay relative to control
SJSA-1 [2] = experiment: Cytotoxicity against human SJSA1 cells assessed as cell viability ratio at 10 uM after 24 hrs by MTT assay relative to control
Method in brief: (§1)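 Adherent lines in DMEM plus 10% FBS and penicillin-streptomycin, 37 °C, 5% CO2, lifted with Accutase. Seeded at 500–10,000 cells/well and rested 15 h. Compounds from 10 mM DMSO stocks dosed at 10 µM final, 1% DMSO final, n = 5, for 24 h. Medium then swapped for 1 mg/ml MTT in phenol-red-free medium for 3 h at 37 °C. Formazan dissolved in DMSO, OD read at 550 nm. Viability normalised to 1% DMSO vehicle control.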

PC-3 [3] = experiment: Cytotoxicity against human PC3 cells assessed as cell viability ratio at 10 uM after 24 hrs by MTT assay relative to control; method in brief: as §1
A549 [4] = experiment: Cytotoxicity against human A549 cells assessed as cell viability ratio at 10 uM after 24 hrs by MTT assay relative to control; method in brief: as §1
SK-MEL-2 [5] = experiment: Cytotoxicity against human SK-MEL-2 cells assessed as cell viability ratio at 10 uM after 24 hrs by MTT assay relative to control; method in brief: as §1
HeLa [6] = experiment: Cytotoxicity against human HeLa cells assessed as cell viability ratio at 10 uM after 24 hrs by MTT assay relative to control; method in brief: as §1
Jurkat [7] = experiment: Cytotoxicity against human Jurkat cells assessed as cell viability ratio at 10 uM after 24 hrs by MTT assay relative to control
Method in brief: (§2)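 Suspension lines grown in α-MEM plus 10% FBS and penicillin-streptomycin, 37 °C, 5% CO2. Seeded at 30,000 cells/well in phenol-red-free α-MEM and rested 15 h. Exposed to 10 µM, or 2 µM in the lower-dose repeat, at 1% DMSO final for 24 h. 5 mg/ml MTT added directly for 3 h at 37 °C. Plates spun, formazan dissolved in DMSO, OD read at 550 nm. Viability relative to vehicle.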

MDA-MB-231 [8] = experiment: Cytotoxicity against human MDA-MB-231 cells assessed as cell viability ratio at 10 uM after 24 hrs by MTT assay relative to control; method in brief: as §1
SK-N-MC [9] = experiment: Cytotoxicity against human SK-N-MC cells assessed as cell viability ratio at 10 uM after 24 hrs by MTT assay relative to control; method in brief: as §1
JeKo-1 [10] = experiment: Cytotoxicity against human JeKo1 cells assessed as cell viability ratio at 10 uM after 24 hrs by MTT assay relative to control; method in brief: as §2
Jurkat [11] = experiment: Cytotoxicity against human Jurkat cells assessed as cell viability after 24 hrs by MTT assay; settings: read-out: LC50 (the source's name)
Method in brief: (§3)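 Suspension cells grown in α-MEM with 10% FBS and penicillin-streptomycin, seeded at 30,000 cells/well in phenol red-free medium and held 15 h before treatment. Compounds diluted from 10 mM DMSO stocks, final 1% DMSO, for 24 h. MTT (5 mg/ml stock) added directly for 3 h at 37 °C, then centrifugation, DMSO solubilization, OD 550 nm. LC50 from dose-response curves normalized to vehicle.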

HeLa [12] = experiment: Cytotoxicity against human HeLa cells assessed as cell viability after 24 hrs by MTT assay; settings: read-out: LC50 (the source's name)
Method in brief: (§4)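 Adherent cells grown in DMEM with 10% FBS and penicillin-streptomycin, dissociated with Accutase, seeded at 500–10,000 cells/well and held 15 h before treatment. Compounds diluted from 10 mM DMSO stocks, final 1% DMSO, for 24 h at 37 °C, 5% CO2. Medium replaced with 1 mg/ml MTT for 3 h, formazan dissolved in DMSO, OD 550 nm. LC50 from dose-response curves normalized to 1% DMSO vehicle.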

SK-MEL-2 [13] = experiment: Cytotoxicity against human SK-MEL-2 cells assessed as cell viability after 24 hrs by MTT assay; settings: SK-MEL-2, 24 h, read-out: LC50 (the source's name); method in brief: as §4
JeKo-1 [14] = experiment: Cytotoxicity against human JeKo1 cells assessed as cell viability at 10 uM after 24 hrs by MTT assay relative to control; settings: JeKo-1, 24 h, read-out: Activity; method in brief: as §2
HCT-116 [15] = experiment: Cytotoxicity against human HCT116 cells assessed as cell viability after 24 hrs by MTT assay; settings: HCT-116, 24 h, read-out: LC50 (the source's name); method in brief: as §4
MDA-MB-231 [16] = experiment: Cytotoxicity against human MDA-MB-231 cells assessed as cell viability at 10 uM after 24 hrs by MTT assay relative to control; settings: MDA-MB-231, 24 h, read-out: Activity; method in brief: as §1
SJSA-1 [17] = experiment: Cytotoxicity against human SJSA1 cells assessed as cell viability at 10 uM after 24 hrs by MTT assay relative to control; settings: SJSA-1, 24 h, read-out: Activity; method in brief: as §1
A549 [18] = experiment: Cytotoxicity against human A549 cells assessed as cell viability at 10 uM after 24 hrs by MTT assay relative to control; settings: A549, 24 h, read-out: Activity; method in brief: as §1
SK-N-MC [19] = experiment: Cytotoxicity against human SK-N-MC cells assessed as cell viability at 10 uM after 24 hrs by MTT assay relative to control; settings: read-out: Activity; method in brief: as §1
JeKo-1 [20] = experiment: Cytotoxicity against human JeKo1 cells assessed as cell viability after 24 hrs by MTT assay; settings: JeKo-1, 24 h, read-out: LC50 (the source's name); method in brief: as §3
PC-3 [21] = experiment: Cytotoxicity against human PC3 cells assessed as cell viability at 10 uM after 24 hrs by MTT assay relative to control; settings: PC-3, 24 h, read-out: Activity; method in brief: as §1
HeLa [22] = experiment: Cytotoxicity against human HeLa cells assessed as cell viability at 10 uM after 24 hrs by MTT assay relative to control; settings: read-out: Activity; method in brief: as §1
A549 [23] = experiment: Cytotoxicity against human A549 cells assessed as cell viability after 24 hrs by MTT assay; settings: A549, 24 h, read-out: LC50 (the source's name); method in brief: as §4
Jurkat [24] = experiment: Cytotoxicity against human Jurkat cells assessed as cell viability at 10 uM after 24 hrs by MTT assay relative to control; settings: read-out: Activity; method in brief: as §2
SK-MEL-2 [25] = experiment: Cytotoxicity against human SK-MEL-2 cells assessed as cell viability at 10 uM after 24 hrs by MTT assay relative to control; settings: SK-MEL-2, 24 h, read-out: Activity; method in brief: as §1
PC-3 [26] = experiment: Cytotoxicity against human PC3 cells assessed as cell viability after 24 hrs by MTT assay; settings: PC-3, 24 h, read-out: LC50 (the source's name); method in brief: as §4
MDA-MB-231 [27] = experiment: Cytotoxicity against human MDA-MB-231 cells assessed as cell viability after 24 hrs by MTT assay; settings: MDA-MB-231, 24 h, read-out: LC50 (the source's name); method in brief: as §4
SJSA-1 [28] = experiment: Cytotoxicity against human SJSA1 cells assessed as cell viability after 24 hrs by MTT assay; settings: SJSA-1, 24 h, read-out: LC50 (the source's name); method in brief: as §4
JeKo-1 [29] = experiment: Cytotoxicity against human JeKo1 cells assessed as cell viability at 2 uM after 24 hrs by MTT assay relative to control; settings: JeKo-1, 24 h, read-out: Activity; method in brief: as §2
SK-N-MC [30] = experiment: Cytotoxicity against human SK-N-MC cells assessed as cell viability after 24 hrs by MTT assay; settings: read-out: LC50 (the source's name); method in brief: as §4
Jurkat [31] = experiment: Cytotoxicity against human Jurkat cells assessed as cell viability at 2 uM after 24 hrs by MTT assay relative to control; settings: read-out: Activity; method in brief: as §2
HCT-116 [32] = experiment: Cytotoxicity against human HCT116 cells assessed as cell viability at 10 uM after 24 hrs by MTT assay relative to control; settings: HCT-116, 24 h, read-out: Activity; method in brief: as §1

SMILES	fold change (FC) (HCT-116 [1])	fold change (FC) (SJSA-1 [2])	CC50 (Jurkat [11]) [µM]	CC50 (SK-MEL-2 [13]) [µM]	viability at 10 µM (JeKo-1 [14]) [%]	viability at 10 µM (MDA-MB-231 [16]) [%]	viability at 10 µM (SJSA-1 [17]) [%]	viability at 10 µM (A549 [18]) [%]	viability at 10 µM (SK-N-MC [19]) [%]	CC50 (JeKo-1 [20]) [µM]	viability at 10 µM (PC-3 [21]) [%]	viability at 10 µM (HeLa [22]) [%]	viability at 10 µM (Jurkat [24]) [%]	viability at 10 µM (SK-MEL-2 [25]) [%]	CC50 (PC-3 [26]) [µM]	CC50 (MDA-MB-231 [27]) [µM]	viability at 2 µM (JeKo-1 [29]) [%]	CC50 (SK-N-MC [30]) [µM]	viability at 2 µM (Jurkat [31]) [%]	viability at 10 µM (HCT-116 [32]) [%]	also measured
C=C1C(=O)O[C@@H]2[C@H]3O[C@]3(C)CC/C=C(\C)[C@@H](O)C[C@@H]12	1	0.9																			fold change (FC) (PC-3 [3]): 1; fold change (FC) (A549 [4]): 1; fold change (FC) (SK-MEL-2 [5]): 1; fold change (FC) (HeLa [6]): 0.2; fold change (FC) (Jurkat [7]): 1; fold change (FC) (MDA-MB-231 [8]): 0.9; fold change (FC) (SK-N-MC [9]): 1; fold change (FC) (JeKo-1 [10]): 1
C=C1C(=O)O[C@@H]2[C@H]3O[C@]3(C)CC/C=C(/COC(=O)Nc3cc(C(F)(F)F)cc(C(F)(F)F)c3)CC[C@@H]12			3.3	4.3	-1.8	5.5	23.3	25.1	2.1	3.4	13.7	3.8	0	25.7	5.5	6.1	71.5	0.6	74.9	3.9	CC50 (HeLa [12]): 1.5 µM; CC50 (HCT-116 [15]): 5.9 µM; CC50 (A549 [23]): 5.5 µM; CC50 (SJSA-1 [28]): 9.2 µM
C=C1C(=O)O[C@@H]2[C@H]3O[C@]3(C)CC/C=C(\CO)CC[C@@H]12	0.9	0.9																			fold change (FC) (PC-3 [3]): 1; fold change (FC) (A549 [4]): 0.9; fold change (FC) (SK-MEL-2 [5]): 1; fold change (FC) (HeLa [6]): 0.3; fold change (FC) (Jurkat [7]): 1; fold change (FC) (MDA-MB-231 [8]): 1; fold change (FC) (SK-N-MC [9]): 1; fold change (FC) (JeKo-1 [10]): 1
C=C1C(=O)O[C@@H]2[C@H]3O[C@]3(C)CC/C=C(/C)[C@@H](OC(=O)c3cc(C(F)(F)F)cc(C(F)(F)F)c3)C[C@@H]12			1.2	2.6	4.1	3.6	88.2	82.5	3	1.2	2.2	32	5	14.8	3.1	3.8	73.3	4.7	53.1	54.4	
C=C1C(=O)O[C@@H]2C3O[C@]3(C)CC/C=C(\C)CC[C@@H]12 (some centres not stated)			16.9	24.9	47.5	67	100	85	30	10	82.6	35	70.3	95.8	20.5	18.3	100	4.7	100	104	CC50 (HeLa [12]): 9 µM; CC50 (HCT-116 [15]): 18 µM; CC50 (A549 [23]): 29.7 µM; CC50 (SJSA-1 [28]): 42.4 µM
